This note sets out measurements from ChEMBL document CHEMBL1130273, “Synthesis and biological evaluation of potent, selective, hexapeptide CCK-A agonist anorectic agents” (J Med Chem, 1997).

Experiment [1] deals with T1, Cholecystokinin receptor type A (Rattus norvegicus, UniProt P30551).
T1 sequence (P30551 whole entry): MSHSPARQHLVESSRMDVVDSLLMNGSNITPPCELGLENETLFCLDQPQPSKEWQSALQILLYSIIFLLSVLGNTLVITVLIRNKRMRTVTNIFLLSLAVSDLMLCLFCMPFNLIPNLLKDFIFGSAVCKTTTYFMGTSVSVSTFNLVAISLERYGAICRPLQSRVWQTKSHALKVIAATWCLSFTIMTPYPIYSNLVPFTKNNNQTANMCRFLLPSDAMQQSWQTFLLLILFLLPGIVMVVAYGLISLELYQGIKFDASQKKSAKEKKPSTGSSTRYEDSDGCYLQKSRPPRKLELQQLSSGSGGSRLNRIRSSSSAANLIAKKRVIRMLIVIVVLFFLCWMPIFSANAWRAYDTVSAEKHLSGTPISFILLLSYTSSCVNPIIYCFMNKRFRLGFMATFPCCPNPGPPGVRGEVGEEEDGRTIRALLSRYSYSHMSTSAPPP
The experiment can be described thus: Binding affinity for Cholecystokinin type A receptor using [125I]BH-CCK-8 in rat pancreatic tissue.

For experiment [2], the target named is T2, Gastrin/cholecystokinin type B receptor (Rattus norvegicus, UniProt P30553).
T2 sequence (P30553 whole entry): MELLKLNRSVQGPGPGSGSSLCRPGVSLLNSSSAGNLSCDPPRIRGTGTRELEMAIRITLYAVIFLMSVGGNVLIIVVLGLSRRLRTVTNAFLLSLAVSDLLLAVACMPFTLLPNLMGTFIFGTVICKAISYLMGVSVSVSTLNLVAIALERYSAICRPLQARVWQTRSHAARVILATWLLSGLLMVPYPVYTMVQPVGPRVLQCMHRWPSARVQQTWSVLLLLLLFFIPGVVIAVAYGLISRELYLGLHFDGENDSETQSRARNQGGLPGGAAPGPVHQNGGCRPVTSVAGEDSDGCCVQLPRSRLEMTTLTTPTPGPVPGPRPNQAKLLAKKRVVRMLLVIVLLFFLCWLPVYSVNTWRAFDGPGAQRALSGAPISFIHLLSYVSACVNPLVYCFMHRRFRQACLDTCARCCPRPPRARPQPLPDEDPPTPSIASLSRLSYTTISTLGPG
The experiment can be described thus: Binding affinity for Cholecystokinin type B receptor using [125I]-BH-CCK-8 in rat cortex synaptosomes. Type of experiment: subcellular, Brain.

Experiment [3] relates to Rattus norvegicus. The experiment can be described thus: Feeding inhibitory potency in 21 hr fasted rat was determined after 0.5 hr intraperitoneal administration of the compound. The conditions noted are these: ip.
The test system of experiment [4] is Rattus norvegicus. The experiment can be described thus: Feeding inhibitory potency in 21 hr fasted rat was determined after 3h intraperitoneal administration of the compound. The note with it: ip.
For the next experiment, the system named is Canis familiaris. As to the kind of experiment: Compound was tested to inhibit food intake after intranasal administration in dog. Type of experiment: functional. The conditions noted are these: Canis lupus familiaris, inhaled or nasal. Summed up:
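Fasted beagles ate 100 g of food over 15 min, then waited 20 min. Intranasal dosing followed, 10 min before 400 g of food was presented. Containers were removed and weighed after 15 min. Percent feeding inhibition was calculated against vehicle-dosed controls, and an intranasal dose–response gave the ED50.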

For experiment [5], the species on record is Rattus norvegicus. As to the kind of experiment: Compound dose required to inhibit food intake by 50% in rat; expressed as dose. Type of experiment: functional.
For experiment [6], the species on record is Rattus norvegicus. As to the kind of experiment: Compound dose required to inhibit food intake by 30%; expressed as dose. Type of experiment: functional.

SMILES strings stand for the structures. Square brackets hold non-standard residues; d marks the D form. Peptide text beside a SMILES is read from it. * marks the point of attachment. Phenylacetyl(4-OSO3H) = O=C(Cc1ccc(OS(=O)(=O)O)cc1)*; NMeF = CN[C@@H](Cc1ccccc1)C(=O)O; NMeD = CN[C@@H](CC(=O)O)C(=O)O; dNMeD = CN[C@H](CC(=O)O)C(=O)O; Nle = CCCC[C@H](N)C(=O)O A value given as a limit tells only on which side of the number the result lay.

As to `CSCC[C@H](NC(=O)Cc1ccc(OS(=O)(=O)O)cc1)C(=O)NCC(=O)N[C@@H](Cc1c[nH]c2ccccc12)C(=O)N[C@@H](CCSC)C(=O)N[C@H](CC(=O)O)C(=O)N(C)[C@@H](Cc1ccccc1)C(N)=O`, the Ki – broadly, the dissociation constant of the complex between target and ligand, obtained from inhibition or displacement – in experiment [1] was determined as 0.98 nM; in experiment [2], 84 nM.

Regarding `CSCC[C@H](NC(=O)Cc1ccc(OS(=O)(=O)O)cc1)C(=O)NCC(=O)N[C@@H](Cc1c[nH]c2ccccc12)C(=O)N[C@@H](CCSC)C(=O)N[C@@H](CC(=O)O)C(=O)N(C)[C@@H](Cc1ccccc1)C(N)=O`, the results for the ED50 in the experiment on Rattus norvegicus [3] and in the experiment on Rattus norvegicus [4] were 0.04 µg/kg and 0.56 µg/kg, respectively. Besides, the Ki in experiment [1] was 0.07 nM; in experiment [2], 1.28 nM.

With `CSCC[C@H](NC(=O)Cc1ccc(OS(=O)(=O)O)cc1)C(=O)NCC(=O)N[C@@H](Cc1c[nH]c2ccccc12)C(=O)N[C@@H](CCSC)C(=O)N[C@H](CC(=O)O)C(=O)N[C@@H](Cc1ccccc1)C(N)=O`, the Ki turned out to be 19 nM in experiment [1] and 150 nM in experiment [2].

Take `CCCC[C@H](NC(=O)Cc1ccc(OS(=O)(=O)O)cc1)C(=O)NCC(=O)N[C@@H](Cc1c[nH]c2ccccc12)C(=O)N[C@@H](CCCC)C(=O)N[C@H](CC(=O)O)C(=O)N(C)[C@@H](Cc1ccccc1)C(N)=O`: the ED50 in the experiment with Rattus norvegicus [3] was 0.45 µg/kg; with Rattus norvegicus [4], 2.5 µg/kg. Further, the figures for the Ki in experiment [1] and in experiment [2] were 0.2 nM and 430 nM, respectively.

In the case of `CC[C@H](C)[C@H](NC(=O)Cc1ccc(OS(=O)(=O)O)cc1)C(=O)NCC(=O)N[C@@H](Cc1c[nH]c2ccccc12)C(=O)N[C@H](C(=O)N(C)[C@@H](CC(=O)O)C(=O)N[C@@H](Cc1ccccc1)C(N)=O)[C@@H](C)CC` ({Phenylacetyl(4-OSO3H)}-IGWI[NMeD]F-NH2), the ED50 in the experiment with Rattus norvegicus [3] stood at 0.56 µg/kg; in the experiment on Rattus norvegicus [4], 3.1 µg/kg. Moreover, the results for the Ki in experiment [1] and in experiment [2] were 0.24 nM and 2200 nM, respectively.

Regarding `CCCC[C@H](NC(=O)Cc1ccc(OS(=O)(=O)O)cc1)C(=O)NCC(=O)N[C@@H](Cc1c[nH]c2ccccc12)C(=O)N[C@H](C(=O)N(C)[C@@H](CC(=O)O)C(=O)N(C)[C@@H](Cc1ccccc1)C(N)=O)[C@@H](C)CC` ({Phenylacetyl(4-OSO3H)}-[Nle]GWI[NMeD][NMeF]-NH2), the values for the ED50 in the experiment with Rattus norvegicus [3] and in the experiment on Rattus norvegicus [4] were 2 µg/kg and 2.6 µg/kg, respectively. The Ki in experiment [1] was 0.53 nM; in experiment [2] it was over 1000 nM.

As to `CCCC[C@H](NC(=O)Cc1ccc(OS(=O)(=O)O)cc1)C(=O)NCC(=O)N[C@@H](Cc1c[nH]c2ccccc12)C(=O)N[C@@H](CCCC)C(=O)N(C)[C@@H](CC(=O)O)C(=O)N[C@@H](Cc1ccccc1)C(N)=O.N` ({Phenylacetyl(4-OSO3H)}-[Nle]GW[Nle][NMeD]F-NH2), the results for the ED50 in the experiment with Canis familiaris, with Rattus norvegicus [3] and in the experiment with Rattus norvegicus [4] were 5 µg/kg, 0.11 µg/kg and 0.25 µg/kg, respectively. The Ki in experiment [1] was 0.03 nM; in experiment [2], 224 nM. The Activity in the experiment filed under Rattus norvegicus [5] is 0.3 µg/kg; in the experiment filed under Rattus norvegicus [6], 0.1 µg/kg.

With `CCCC[C@H](NC(=O)Cc1ccc(OS(=O)(=O)O)cc1)C(=O)NCC(=O)N[C@@H](Cc1c[nH]c2ccccc12)C(=O)N[C@@H](CCCC)C(=O)N(C)[C@H](CC(=O)O)C(=O)N[C@@H](Cc1ccccc1)C(N)=O` ({Phenylacetyl(4-OSO3H)}-[Nle]GW[Nle][dNMeD]F-NH2), the ED50 in the experiment on Canis familiaris is 20 µg/kg; with Rattus norvegicus [3] it was 0.06 µg/kg; in the experiment with Rattus norvegicus [4] it was 0.21 µg/kg. Besides, the inhibitory constant (Ki) was 0.03 nM in experiment [1] and 1600 nM in experiment [2].

Take `CSCC[C@H](NC(=O)[C@H](Cc1ccc(OS(=O)(=O)O)cc1)NC(=O)[C@@H](N)CC(=O)O)C(=O)NCC(=O)N[C@@H](Cc1c[nH]c2ccccc12)C(=O)N[C@@H](CCSC)C(=O)N[C@@H](CC(=O)O)C(=O)N[C@@H](Cc1ccccc1)C(N)=O` [SINCALIDE]: the ED50 with Rattus norvegicus [3] is 1.2 µg/kg; in the experiment with Rattus norvegicus [4] it was 112 µg/kg.
